From ChEMBL document CHEMBL3091283, “Selective cannabinoid receptor type 2 (CB2) agonists: optimization of a series of purines leading to the identification of a clinical candidate for the treatment of osteoarthritic pain” (J Med Chem, 2013)
Values belong to the compound of their own block, whether it stands above or below them.

Columns and labels:
[1] = AUC in Sprague-Dawley rat at 3 mg/kg, po; assay type: ADME, organism-based; parameters: dose 3 mg/kg, route oral; conditions: plasma
MDR1 [2] = assay: MDR1-mediated transport in MDCK cells assessed as permeability from apical to basolateral side at 5 uM; assay type: ADME, cell-based, Canis lupus familiaris; conditions: dog, read-out: permeability
In short: (§1)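 Transport measured across MDCK-MDR1 monolayers at 5 μM, with and without inhibitor. A→B and B→A fluxes recorded in cm/s × 10−6; efflux ratio taken as B→A over A→B.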

[3] = Volume of distribution in Beagle dog at 1 mg/kg, iv and 3 mg/kg, po; assay type: ADME, organism-based, Canis lupus familiaris; conditions: in vivo
In short: (§2)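 Male beagle dogs given 1 mg/kg iv and 3 mg/kg po. Plasma PK parameters derived: clearance, volume of distribution, oral half-life, AUC, Cmax and oral bioavailability.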

[4] = Cmax in Sprague-Dawley rat at 1 mg/kg, iv and 1 mg/kg, po; assay type: ADME, organism-based; conditions: in vivo
In short: (§3)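 Male Sprague-Dawley rats dosed 1 mg/kg iv and 1 mg/kg po. Clearance, volume of distribution, oral half-life, AUC, Cmax and bioavailability calculated from plasma levels.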

MDR1 [5] = assay: MDR1-mediated transport in MDCK cells assessed as permeability from basolateral to apical side at 5 uM; assay type: ADME, cell-based, Canis lupus familiaris; conditions: dog, read-out: permeability; in short: as §1
[6] = AUC in Beagle dog at 1 mg/kg, iv and 3 mg/kg, po; assay type: ADME, organism-based, Canis lupus familiaris; conditions: plasma; in short: as §2
[7] = Cmax in Beagle dog at 1 mg/kg, iv and 3 mg/kg, po; assay type: ADME, organism-based, Canis lupus familiaris; conditions: in vivo; in short: as §2
[8] = Aqueous solubility in simulated GI fluid at pH 6.8; assay type: physicochemical
[9] = Oral bioavailability in Sprague-Dawley rat at 1 mg/kg; assay type: ADME, organism-based; conditions: in vivo; in short: as §3
[10] = AUC in Sprague-Dawley rat at 1 mg/kg, iv and 1 mg/kg, po; assay type: ADME, organism-based; conditions: plasma; in short: as §3
[11] = Oral bioavailability in Beagle dog at 3 mg/kg; assay type: ADME, organism-based, Canis lupus familiaris; conditions: in vivo; in short: as §2
[12] = Volume of distribution in Sprague-Dawley rat at 1 mg/kg, iv; assay type: ADME, organism-based; parameters: dose 1 mg/kg, route intravenous; conditions: in vivo
In short: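 Male Sprague–Dawley rats were given 1 mg/kg iv. Clearance and volume of distribution were derived from plasma pharmacokinetics.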

[13] = Lipophilicity, log P of the compound; assay type: physicochemical; conditions: octanol/water
[14] = Ratio of drug level in brain to plasma in rat; assay type: ADME; conditions: read-out: BPR

SMILES: COCCn1c(-c2ccccc2Cl)nc2c(N3CCN(CCF)CC3)nc(C)nc21.Cl
- AUC [1]: < 50 ng·h/mL

SMILES: CCN1CCN(c2nc(C)nc3c2nc(-c2ccccc2Cl)n3CC2CCOCC2)CC1.Cl
- bioavailability [9]: 27%
- logP [13]: 3.4
- Vd [12]: 5 L/kg

SMILES: CCN1CCN(c2nc(C)nc3[nH]c(-c4ccccc4Cl)nc23)CC1
- logP [13]: 3.7

SMILES: CCN1CCN(c2nc(C)nc3c2nc(-c2ccccc2Cl)n3CCOC)CC1.Cl
- AUC [1]: < 50 ng·h/mL

The next lines start with the values.

- Papp A→B at 5 µM (MDR1 [2]): 42 ×10⁻⁶ cm/s
- Vd [3]: 9.2 L/kg
- Cmax [4]: 76 ng/mL
- Papp B→A at 5 µM (MDR1 [5]): 43 ×10⁻⁶ cm/s
- AUC [6]: 286 ng·h/mL
- Cmax [7]: 62 ng/mL
- solubility [8]: > 100 µM
- bioavailability [9]: 43%
- AUC [10]: 312 ng·h/mL
- bioavailability [11]: 60%
- Vd [12]: 1.9 L/kg
SMILES: Cc1nc(N2CCN(C)CC2)c2nc(-c3ccccc3Cl)n(CCS(C)(=O)=O)c2n1.Cl

- logP [13]: 3.2
SMILES: Cc1nc(N2CCN(C)CC2)c2nc(-c3ccccc3Cl)n([C@@H]3CCOC3)c2n1

- Papp A→B at 5 µM (MDR1 [2]): 3.1 ×10⁻⁶ cm/s
- Vd [3]: 5.5 L/kg
- Kp [14]: 0.9
- Cmax [4]: 60 ng/mL
- Papp B→A at 5 µM (MDR1 [5]): 3.1 ×10⁻⁶ cm/s
- AUC [6]: 1940 ng·h/mL
- Cmax [7]: 352 ng/mL
- solubility [8]: > 100 µM
- bioavailability [9]: 67%
- AUC [10]: 265 ng·h/mL
- logP [13]: 3.1
- bioavailability [11]: 76%
- Vd [12]: 6 L/kg
SMILES: Cc1nc(N2CCN(C)CC2)c2nc(-c3ccccc3Cl)n(C3CCOCC3)c2n1.Cl

- solubility [8]: > 100 µM
SMILES: CCN1CCN(c2nc(C)nc3c2nc(-c2ccccc2Cl)n3C)CC1.Cl
